Screens: PubChem, several laboratories
KCC2 mod: KCC2 cotransporter modulators, thallium flux, primary screen, cell-based, HEK293 KCC2, FluoZin-2 fluorescence, MLSMR | AID 1456, 2008 | B-score of Tl+ flux slope (higher = more flux/activation; lower = inhibition) at 10 µM | actives 2.2% (n = 190,000) | Solute carrier family 12 member 5 (Homo sapiens), Q9H2X9 | KCC2 cells, thallium flux FluoZin-2 fluorescence;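 active = thallium flux slope and its plate-corrected score both differing from the plate sample mean at a set confidence after two filtering rounds, in either direction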;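 note: slope of fluorescence scaled to starting intensity during 10 to 20 s after thallium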
hERG protect: hERG rescue from dofetilide block, primary screen, cell-based, CHO-hERG, FluxOR thallium flux, dofetilide IC70; Voltage-gated inwardly rectifying potassium channel KCNH2 (Homo sapiens), Q12809; activation (rescue from dofetilide block), less the hit threshold, % at 10 µM; dofetilide IC70 present; AID 1511, 2009; actives 0.51% (n = 310,000);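 active = activation above the mean of controls blocked by dofetilide plus 5 SD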;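 note: thallium influx through hERG after potassium depolarization seen as dye fluorescence rise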
KCNQ1 pot: potentiators or activators of KCNQ1 channel, primary screen, cell-based, thallium flux, high-throughput | Potassium voltage-gated channel subfamily KQT member 1 (Homo sapiens), P51787 | CHO-K1 KCNQ1, thallium flux FluxOR fluorescence; hits give high values | B-score at 10 µM | actives 0.35% (n = 310,000) | AID 2648, 2010;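 active = fluorescence ratio B-score, a plate-corrected score, at least three library SD, with initial intensity B-score within 5 SD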
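Doses: Single concentration per compound, DMSO matched to controls | Test system: KCNQ1-transfected CHO-K1 cells | Timing: 90 min dye loading and 20 min compound exposure, both at room temperature | Measured by: Kinetic FluxOR thallium fluorescence, 10-s 1-Hz baseline, 110-s post-stimulus read | Medium: Assay buffer with matched DMSO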
KCNK3 block: human KCNK3 channel inhibitors, primary screen, CHO cells, FluxOR thallium flux, B-score. Potassium channel subfamily K member 3 (Homo sapiens), O14649. AID 602410, 2012. B-score at 10 µM. actives 0.84% (n = 340,000). FluxOR fluorescence; hits give low values;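 active = B-score under library mean minus 4 SD, starting fluorescence ratio at most library mean plus 5 SD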;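 note: more negative B-score means stronger inhibition of thallium flux through KCNK3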
KCNK9 block: KCNK9 potassium channel inhibitors, primary screen, HEK293 cells, thallium flux; actives 1.2% (n = 310,000); B-score at 10 µM; Potassium channel subfamily K member 9 (Homo sapiens), Q9NPC2; FluxOR thallium flux fluorescence; hits give low values;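 active = ratio B-score over 3 SD below the library mean, with starting fluorescence within 5 SD of its mean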;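 note: negative B-score means less thallium flux so channel inhibition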
KCNQ1 block: inhibitors of human KCNQ1 channel, primary screen, cell-based, thallium flux, high-throughput; CHO-K1 KCNQ1, FluxOR thallium flux fluorescence; hits give high values; Potassium voltage-gated channel subfamily KQT member 1 (Homo sapiens), P51787; B-score at 10 µM; actives 1.3% (n = 310,000);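 active = compounds whose thallium flux B-score, printed positive for inhibition, exceeds three library SD while starting fluorescence stays within three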;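 note: channel opened by potassium depolarization with thallium stimulus after 20 min compound exposure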
KCNQ1 block val: KCNQ1 potassium channel inhibitors, confirmation, cell-based, Tl flux, duplicate; shares compounds with KCNQ1 block; KCNQ1 cell line, FluxOR thallium flux fluorescence; inhibition, % at 10 µM; actives 93% (n = 1,600);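 active = primary screen active, with duplicate mean exceeding buffer control mean plus 3 SD of buffer wells, cut at about 28% in these data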;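 note: 0% = buffer control ratio and 100% = XE991 inhibitor control ratio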
CHO KCNQ1 ctr: thallium flux effects in parental CHO cells, counter-screen for KCNQ1 inhibitor project, cell-based, Tl flux. shares compounds with KCNQ1 block. parental CHO-K1, FluxOR thallium flux fluorescence ratio; hits give low values; zero means no signal rise above baseline. fluorescence ratio (Tl flux) at 10 µM. actives 21% (n = 1,600);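 active = mean of duplicate thallium-flux fluorescence ratios in parental host cells more than 5 SD below the buffer control mean, cut at about 0.38 in these data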;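 note: ratio is peak minus minimum fluorescence divided by baseline fluorescence; actives read low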
KCNQ1 APC inh: KCNQ1 channel inhibitors, confirmation, orthogonal assay, cell-based, automated electrophysiology; shares compounds with KCNQ1 block; KCNQ1-CHO cells, automated patch clamp current; calls only at 10 µM; actives 20% (n = 490);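 active = KCNQ1 current drop exceeding 3 SD of negative control wells, seen in both duplicate runs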;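 note: steady state current during a 2 s step from -80 to +40 mV; negative values mean current inhibition and positive values mean potentiation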
KCNQ2 spec: KCNQ2 channel inhibition, selectivity assay for KCNQ1 inhibitor project, cell-based | actives 71% (n = 1,600) | inhibition, % at 10 µM | shares compounds with KCNQ1 block | KCNQ2 cells, FluxOR thallium flux fluorescence;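 active = mean percent inhibition of the KCNQ2 thallium signal more than 5 SD above the buffer-only control wells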;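 note: KCNQ2 expressed in CHO cells; 0% = buffer control wells and 100% = XE-991 inhibitor control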
Target sequence (O88943 whole entry, looked up): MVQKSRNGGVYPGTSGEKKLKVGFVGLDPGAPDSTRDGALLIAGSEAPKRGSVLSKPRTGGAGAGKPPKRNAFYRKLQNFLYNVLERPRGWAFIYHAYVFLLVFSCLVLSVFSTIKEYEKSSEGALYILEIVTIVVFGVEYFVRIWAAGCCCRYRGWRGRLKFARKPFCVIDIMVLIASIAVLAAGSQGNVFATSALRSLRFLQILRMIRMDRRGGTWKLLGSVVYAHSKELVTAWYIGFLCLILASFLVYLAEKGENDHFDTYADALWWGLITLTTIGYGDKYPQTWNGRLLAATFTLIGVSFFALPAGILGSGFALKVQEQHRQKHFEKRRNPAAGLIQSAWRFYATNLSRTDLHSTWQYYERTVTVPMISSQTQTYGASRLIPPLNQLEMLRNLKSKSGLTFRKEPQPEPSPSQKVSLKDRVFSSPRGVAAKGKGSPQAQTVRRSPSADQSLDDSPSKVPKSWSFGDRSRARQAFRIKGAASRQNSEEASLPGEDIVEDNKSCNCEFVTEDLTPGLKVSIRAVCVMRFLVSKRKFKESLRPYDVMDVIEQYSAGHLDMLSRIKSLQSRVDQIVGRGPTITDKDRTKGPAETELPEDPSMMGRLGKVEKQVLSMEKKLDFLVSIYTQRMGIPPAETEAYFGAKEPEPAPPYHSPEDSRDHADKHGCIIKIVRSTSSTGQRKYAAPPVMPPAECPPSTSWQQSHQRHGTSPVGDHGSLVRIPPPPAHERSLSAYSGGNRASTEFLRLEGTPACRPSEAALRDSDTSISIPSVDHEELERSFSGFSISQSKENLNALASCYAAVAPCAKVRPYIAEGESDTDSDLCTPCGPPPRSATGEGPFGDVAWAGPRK
KCNQ1-KCNE1 inh: KCNQ1/KCNE1 channel inhibition, selectivity assay for KCNQ1 inhibitor project, CHO-K1 cells, thallium flux, FluxOR; inhibition, % at 10 µM; shares compounds with KCNQ1 block; FluxOR thallium flux fluorescence; actives 77% (n = 1,600); AID 652147, 2013;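 active = mean percent inhibition of duplicate wells above the buffer-only control mean plus 3 SD of those controls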;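 note: 0% = buffer only wells and 100% = XE-991 inhibitor control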
Active calls of the source: *. Most compounds without a hit are left out; they make up all but 4.1% or so of the library.

Screening Cn1c(=O)c([N+](=O)[O-])c(NCCc2ccccc2)c2ccccc21 returned KCC2 mod -0.0049, hERG protect -3, KCNQ1 pot inactive, KCNK3 block inactive, KCNK9 block inactive and KCNQ1 block inactive.
O=C(CN(c1ccc(Cl)c(Cl)c1)S(=O)(=O)c1ccccc1)N1CCc2ccccc2C1 was read as KCC2 mod -0.12, hERG protect -6, KCNQ1 pot inactive, KCNK3 block inactive, KCNK9 block inactive, KCNQ1 block 6*, KCNQ1 block val 56*, CHO KCNQ1 ctr 0.34*, KCNQ2 spec 119%* and KCNQ1-KCNE1 inh 96%*.
`NS(=O)(=O)c1ccc(NC(=O)COC(=O)CC2Sc3ccccc3NC2=O)cc1` (stereo not drawn) gave KCNK3 block inactive.
Screening Clc1ccc(-c2cc3ccccc3nc2N2CCCC2)cc1 returned hERG protect -9, KCNQ1 pot inactive, KCNK3 block inactive, KCNK9 block inactive, KCNQ1 block 12*, KCNQ1 block val 130*, CHO KCNQ1 ctr 0.4, KCNQ1 APC inh inactive, KCNQ2 spec 83%* and KCNQ1-KCNE1 inh 167%*.
Screening O=C(Nc1cccc(F)c1)c1ccc(-c2ccccc2Cl)o1 returned KCC2 mod -1.6, hERG protect -15, KCNQ1 pot inactive, KCNK3 block inactive, KCNK9 block inactive, KCNQ1 block 8*, KCNQ1 block val 161*, CHO KCNQ1 ctr 0.31*, KCNQ2 spec 119%* and KCNQ1-KCNE1 inh active.
For CSc1nsc(/C=C/Nc2ccc(C)cc2)c1C#N the results were KCC2 mod -0.93, hERG protect -10, KCNQ1 pot inactive, KCNK3 block inactive, KCNK9 block inactive, KCNQ1 block 7*, KCNQ1 block val 0, CHO KCNQ1 ctr 0.51, KCNQ2 spec inactive and KCNQ1-KCNE1 inh 57%*.
`Cc1ccc(S(=O)(=O)c2c(N)n(Cc3ccco3)c3nc4ccccc4nc23)cc1` gave hERG protect -13, KCNQ1 pot inactive, KCNK3 block inactive, KCNK9 block inactive, KCNQ1 block 7*, KCNQ1 block val 99*, CHO KCNQ1 ctr 0.38*, KCNQ2 spec 74%* and KCNQ1-KCNE1 inh 166%*.
`COc1ccc(/C=N/NC(=O)c2cc3c(ccc4ccccc43)o2)c(OC)c1` gave hERG protect -23, KCNQ1 pot inactive, KCNK3 block inactive, KCNK9 block inactive, KCNQ1 block 18*, KCNQ1 block val 82*, CHO KCNQ1 ctr 0.43, KCNQ2 spec 64%* and KCNQ1-KCNE1 inh 170%*.
`Cc1ccccc1OCC(=O)Nc1ccccc1N1CCCCC1` gave KCC2 mod -1.4, hERG protect -9, KCNQ1 pot inactive, KCNK3 block inactive, KCNK9 block -8*, KCNQ1 block 8*, KCNQ1 block val 120*, CHO KCNQ1 ctr 0.46, KCNQ1 APC inh inactive, KCNQ2 spec 95%* and KCNQ1-KCNE1 inh 170%*.
For CC(C)C(=O)N1CCN(c2ccccc2NC(=O)c2ccc3c(c2)OCCO3)CC1 the results were KCNK3 block inactive.
`Cc1cc(C)c(CN2CCN(C(=O)Cn3cnc(C(=O)Nc4ccc(C)c(C)c4)n3)CC2)c(C)c1` gave KCNK3 block inactive.
CCOC(=O)c1c(C)n(C)c2cc(Br)c(O)c(O)c12 was read as KCC2 mod 0.091, hERG protect -5, KCNQ1 pot inactive, KCNK3 block inactive, KCNK9 block inactive, KCNQ1 block 6*, KCNQ1 block val 0, CHO KCNQ1 ctr 0.5, KCNQ2 spec 59%* and KCNQ1-KCNE1 inh inactive.
`Oc1ccccc1-c1cc(-c2ccccc2)no1` gave KCC2 mod -0.074, hERG protect -15, KCNQ1 pot inactive, KCNK3 block inactive, KCNK9 block inactive and KCNQ1 block inactive.
For O=C(NCCc1ccccc1)C1CCCN(S(=O)(=O)c2cnc[nH]2)C1 (stereo not drawn) the results were hERG protect 2, KCNQ1 pot inactive, KCNK3 block inactive, KCNK9 block inactive and KCNQ1 block inactive.
CN(CC(=O)Nc1cccc(F)c1)C(=O)c1cn(-c2ccccc2)nc1-c1ccccc1 was read as hERG protect -19, KCNQ1 pot inactive, KCNK3 block inactive, KCNK9 block inactive, KCNQ1 block 8*, KCNQ1 block val 74*, CHO KCNQ1 ctr 0.42, KCNQ2 spec 74%* and KCNQ1-KCNE1 inh 93%*.
Screening C/C=C1\COC(C(=O)NCCN2CCCC2)(C(F)(F)F)C=C1C=C1CCCCC1 (stereo not drawn) returned hERG protect -8, KCNQ1 pot inactive, KCNK3 block inactive, KCNK9 block inactive and KCNQ1 block inactive.
O=C(NCCc1ccccc1)C1CCC(=O)N1CCc1ccccc1 (stereo not drawn) was read as hERG protect -5, KCNQ1 pot inactive, KCNK3 block inactive, KCNK9 block inactive and KCNQ1 block inactive.
